Compound activity deposited in PubChem by several laboratories.
Only some compounds are listed: those with a hit (about 1.9% of all), similar ones and a draw of the others.
GAA850 FXN act = activators of GAA850 frataxin (FXN) promoter; hit rate 0.56% among 360,000; activation, % at 6 µM; HEK293 lucGAA850 FXN promoter luciferase reporter, 24 h; percent of 10 µM SAHA response; AID 540364;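 active means activation above the average of all compounds screened plus 3 SD, cutoff fixed separately per campaign, cut at about 7.5% in these data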;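 further: 0% = DMSO wells and 100% = 10 µM SAHA wells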
Rad51 HR inh = Rad51 (human) homologous recombination inhibition; hRad51 DNA strand exchange, fluorescence dequenching; inhibition, % at 10 µM; hit rate 0.085% among 200,000;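 active means inhibition above 40% at the single screening dose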;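 further: 0% = DMSO control wells and 100% = blanks with heterologous ssDNA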
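Material: human Rad51–ssDNA filaments; Probe or stimulus: labelled 47-mer dsDNA for strand exchange; Doses: single 10 µM dose; Incubation: 37 °C 15-min filament assembly, 30-min compound preincubation, 15-min exchange; Technique: FRET fluorescence dequenching, excitation 485 nm, emission 520 nm; Measure: Fluorescence-based percent inhibition, control- and blank-normalised; Benchmarks: plate control and blank wells.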
Hsp70 act = transcriptional activators of Hsp70 | HeLa Hsp70 promoter luciferase reporter, luminescence; scaled: vehicle 0, proteasome-inhibitor control 100% | activation, % at 10 µM | hit rate 0.04% among 200,000 | AID 1203;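 active means activation above the mean across all tested compounds plus 3 SD, cutoff set per campaign, cut at about 5.5% in these data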;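 further: 100% = MG132 at 30 µM as the positive control and 0% = DMSO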
TAG inh = reduces triacylglycerol accumulation in H9c2 cells; Nile Red lipid (TAG) fluorescence; cells loaded with 200 µM oleic acid; inhibition, % at 12.5 µM; hit rate 0.66% among 230,000; AID 651582;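 active means pattern-corrected inhibition of lipid staining of at least 50% with the nuclear-stain viability signal not falling by more than 50%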;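 further: 0% = DMSO wells and 100% = triacsin C control wells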
ABHD5-PLIN5 inh = blocks binding of human ABHD5 to perilipin-5; Q00G26+Q8WTS1; Split G. princeps luciferase complementation, luminescence, 4 h; inhibition, % at 4 µM; hit rate 0.78% among 360,000; AID 602281;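 active means inhibition above the mean inhibition across every tested compound plus 3 SD, cut at about 22% in these data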;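 further: 0% = DMSO only wells and the 100% control is not disclosed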
Target sequence (Q00G26 whole entry, looked up): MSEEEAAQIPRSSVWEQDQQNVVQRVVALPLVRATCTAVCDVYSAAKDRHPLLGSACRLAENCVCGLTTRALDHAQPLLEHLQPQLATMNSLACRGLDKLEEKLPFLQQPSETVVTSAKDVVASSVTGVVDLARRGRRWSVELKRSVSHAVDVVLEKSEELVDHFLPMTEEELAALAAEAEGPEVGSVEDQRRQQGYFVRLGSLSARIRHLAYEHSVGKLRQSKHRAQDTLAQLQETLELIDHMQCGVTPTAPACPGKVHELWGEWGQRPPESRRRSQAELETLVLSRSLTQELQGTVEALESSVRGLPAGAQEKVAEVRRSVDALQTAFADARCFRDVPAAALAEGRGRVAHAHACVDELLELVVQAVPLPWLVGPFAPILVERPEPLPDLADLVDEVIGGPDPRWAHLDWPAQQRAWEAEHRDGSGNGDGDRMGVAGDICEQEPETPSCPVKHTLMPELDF
Target sequence (Q8WTS1 whole entry, looked up): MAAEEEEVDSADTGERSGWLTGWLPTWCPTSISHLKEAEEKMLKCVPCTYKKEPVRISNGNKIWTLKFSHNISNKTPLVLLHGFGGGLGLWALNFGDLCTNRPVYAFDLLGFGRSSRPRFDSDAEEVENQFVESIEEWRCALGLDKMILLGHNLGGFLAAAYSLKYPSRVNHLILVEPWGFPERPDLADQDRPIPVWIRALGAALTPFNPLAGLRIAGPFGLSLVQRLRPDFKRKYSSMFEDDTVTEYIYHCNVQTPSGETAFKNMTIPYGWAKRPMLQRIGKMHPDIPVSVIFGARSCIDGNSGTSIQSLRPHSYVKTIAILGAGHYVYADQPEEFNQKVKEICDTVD
HIF activator = HIF pathway transcriptional activation. U2OS HRE-luciferase reporter, luminescence; normalized: DMSO 0%, desferrioxamine 100%. activation, % at 7.5 µM (by protocol). AID 1910. hit rate 0.32% among 300,000;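 active means mean activation of at least 10% of the iron chelator positive control signal, with at least half of replicates also reaching 10%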
GAA30 FXN cntr = activates GAA30 frataxin promoter, counter-screen for GAA850 activators. shares compounds with GAA850 FXN act. HEK293 lucGAA30 FXN promoter luciferase, 24 h; DMSO = 0%, 5 µM ipriflavone = 100%. activation, % at 6 µM. hit rate 66% among 1,900;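 active means mean activation above the mean of solvent-only control wells plus 3 SD, cut at about 22% in these data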;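 further: counterscreen of GAA850 promoter hits where activity marks nonselective or luminescence artifacts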
GAA850 confirm = confirmation of GAA850 frataxin (FXN) promoter activators; shares compounds with GAA850 FXN act; HEK293 lucGAA850 FXN promoter luciferase reporter, 24 h; 100% = activation by SAHA; activation, % at 6 µM; hit rate 86% among 1,900; AID 588351;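 active means mean activation above a set limit taken from the primary screen, cut at about 8% in these data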;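 further: 0% = DMSO wells and 100% = 10 µM SAHA wells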
* hit, by the source's call; · = no result shown.

SMILES | GAA850 FXN act | Rad51 HR inh | Hsp70 act | TAG inh | ABHD5-PLIN5 inh | HIF activator | GAA30 FXN cntr | GAA850 confirm
COCCN(C(=O)COC(=O)Cc1c[nH]c2ccccc12)c1c(N)n(Cc2ccccc2)c(=O)[nH]c1=O | -1 | · | · | 1 | -2 | 1 | · | ·
CCc1cccc(CC)c1NC(=O)/C(C#N)=C/c1ccccc1C(F)(F)F | 8.0* | -4 | 0 | · | 19 | 3 | -12 | 13*
CC(=NNC(=O)c1cccs1)c1ccc2c(c1)OCCO2 | 3 | · | · | 11 | -2 | · | · | ·
COc1cc(-c2cnc3c(NC=O)cc(-c4ccc(N5CCN(C)CC5)cc4)cn23)cc(OC)c1OC | 11* | · | · | 11 | 6 | · | 109* | 51*
Nc1cccc2c1C(=O)N(CCOc1ccc(F)cc1)C2=O | 8.1* | · | · | · | 0 | 2 | 106* | 26*
CCS(=O)(=O)c1ccc(-c2cccc(NC(=O)COc3ccc(Cl)cc3)c2)nn1 | 1 | · | · | · | 14 | 0 | · | ·
CCN(CC)CCSc1nc2c([nH]1)c(=S)n(C)c(=O)n2C | 2 | · | · | 20 | -5 | · | · | ·
O=C(O)c1ccc(N/N=C/c2ccnc3ccccc23)cc1 | 9.3* | 21 | · | -2 | -2 | 2 | 93* | 32*
O=C(Nc1ccc(Oc2ccccc2)cc1)c1csc(COCCO)n1 | -3 | · | · | -2 | 3 | · | · | ·
c1ccc(C2=NN(c3ccccc3)CC2)cc1 | 7.7* | 14 | · | -6 | -5 | 4 | 108* | 30*
O=C(CCl)Nc1ccc(N2CCCCCC2)cc1 | 7.7* | · | 0 | 12 | -5 | 0 | 10 | 29*
CC(=O)Nc1ncnc2c1c(-c1ccc(Cl)cc1)nn2C(C)(C)C | 11* | 13 | 0 | 15 | -10 | 0 | 19 | 10*
CC(NC(=O)/C(C#N)=C/c1ccc([N+](=O)[O-])o1)c1ccccc1 (stereo unspecified) | 10* | · | · | · | 29* | -3 | -56 | 8.5*
COC(=O)c1ccccc1NC(=O)c1ccccc1N(C)S(=O)(=O)c1ccccc1 | 3 | -5 | 0 | · | -1 | 0 | · | ·
COc1ccc(C)cc1NC(=O)CN1C(=O)CSc2ccc(S(=O)(=O)N3CCCC3)cc21 | 0 | · | · | · | 1 | 0 | · | ·
CCC1CSC(Nc2ccc(C(=O)/C=C/c3ccc(OC)c(OC)c3)cc2)=N1 (stereo unspecified) | 1 | · | 0 | · | 17 | 2 | · | ·
Cc1ccc(Nc2ncccc2C(N)=O)cc1[N+](=O)[O-] | 10* | -5 | 0 | -5 | 4 | 2 | 100* | 27*
COc1ccc(-c2csc(N3C(=N)SCC3=O)n2)cc1 | 10* | -2 | 0 | · | 2 | 2 | 96* | 28*
Cc1ccc(-c2nc3c(Cl)cc(C(F)(F)F)cn3c2Cc2ccsc2)cc1 | · | · | · | · | -6 | · | · | ·
COc1cc2sc3cc(NCCCN4CCOCC4)ccc3c(=O)c2cc1OC | 9.8* | · | · | -1 | -1 | · | 114* | 37*
O=C(Nc1ccc(F)cc1)Nc1ccc(N2CCOCC2)c2nonc12 | 8.2* | 15 | 0 | 19 | -15 | 4 | 103* | 32*
COc1ccc(-c2noc(-c3ccccc3C(=O)Nc3cccnc3)n2)cc1OC | -2 | 6 | 0 | · | 1 | 0 | · | ·
COc1ccc(C(=O)Nc2nc3ccccc3s2)cc1OC | 11* | -41 | 0 | -18 | 0 | 2 | 116* | 29*
ClC(/C=N/n1cnnc1)=C/c1ccccc1 | 7.8* | · | · | -4 | 10 | 1 | 59* | 30*
Cc1ccc(/C=C2/NC(=O)N(c3ccccc3)C2=O)o1 | 5 | -24 | 0 | -15 | 19 | 1 | · | ·
SMILES | GAA850 FXN act | Rad51 HR inh | Hsp70 act | TAG inh | ABHD5-PLIN5 inh | HIF activator | GAA30 FXN cntr | GAA850 confirm
CCN(CC)CCOC(=O)c1ccc(NC(=O)CCCN2C(=O)/C(=C/c3cccs3)SC2=S)cc1 | 0 | · | · | 6 | 19 | 0 | · | ·
CC(C)CNC(=O)/C=C/C=C/c1ccc2c(c1)OCO2 | 0 | · | · | · | -3 | · | · | ·
COc1ccc(/C(C)=N/Nc2ccc(C(=O)O)cc2)cc1OC | 8.5* | · | 0 | · | -1 | 2 | 93* | 32*
N#CC(=C1CCCC1)c1nc(-c2ccccc2)cs1 | 9.5* | 2 | 0 | 1 | 4 | 3 | 111* | 39*
CN(/N=C/c1ccncc1)c1cnc2ccccc2n1 | 9.6* | 9 | 0 | -10 | 17 | 4 | 105* | 29*
CCCn1cnc2c(SCc3ccc(Cl)cc3)nc(N)nc21 | 9.8* | · | · | -1 | -1 | · | 45* | 25*
Cc1ccc(/C=N\NC(=O)C2CC(=O)N(c3ccccc3)C2)o1 (stereo unspecified) | 0 | 7 | · | -1 | -6 | 1 | · | ·
O=C(CCn1c(=O)c2cccn2c2ccccc21)Nc1ccc(F)cc1 | -2 | · | · | · | -11 | 0 | · | ·
CCCNC(=O)c1oc2ccc3c(c2c1C)C=CC(C)(C)O3 | 10* | · | · | · | -1 | 4 | 91* | 41*
O=[N+]([O-])c1ccc(Sc2cccc3cccnc23)c([N+](=O)[O-])c1 | 22* | · | 0 | · | -7 | 0 | -96 | -22
OC[C@H]1O[C@@H](n2cnc3c(NC4CCCC4)nc(Cl)nc32)[C@H](O)[C@@H]1O | 8.5* | · | · | 6 | 0 | · | 31* | 18*
O=C(CCC1CCN(C(=O)CC2=CCCCC2)CC1)NCc1ccc(F)cc1 | 1 | · | · | 6 | -4 | · | · | ·
COc1cccc(/C=C/C(=O)c2ccc3c(c2)OCCO3)c1OC | 7.9* | · | · | · | 5 | 4 | 98* | 39*
CCn1cc(/C=C/C(=O)c2ccc(O)cc2)c(C)n1 | 8.7* | -31 | 0 | 5 | 7 | 5 | 102* | 24*
CC(NC(=O)CCNC(=O)N1CCn2c1nc1ccccc12)c1ccccc1 (stereo unspecified) | -1 | · | · | · | 3 | 0 | · | ·
C/C(N)=C(/C#N)C(=O)COC(=O)COc1ccc(Cl)cc1C | -2 | 6 | 0 | · | -4 | -1 | · | ·
Cc1c(C(=O)N2CCCC2)sc(NC(=O)c2ccc(Cl)cc2)c1C#N | 0 | -11 | 0 | -12 | 0 | 0 | · | ·
COC(=O)c1cc(S(=O)(=O)N2CCOCC2)c(Cl)cc1N1CCOCC1 | -2 | 3 | 0 | · | -1 | 0 | · | ·
CCOC(=O)c1cc(-c2ccccc2)sc1NC(=O)C(C)C | 1 | 2 | 0 | · | 1 | 0 | · | ·
COc1cccc2sc(N(C)c3ccccc3)nc12 | 7.7* | 2 | 0 | -33 | 2 | 0 | 107* | 31*
Cc1ccc(-c2csc3ncn(CC(=O)NCC(c4ccco4)N4CCCC4)c(=O)c23)cc1 (stereo unspecified) | -1 | · | · | -4 | -2 | · | · | ·
